Test results taken from ChEMBL document CHEMBL1133253, “Improved antibacterial activities of coumarin antibiotics bearing 5',5'-dialkylnoviose: biological activity of RU79115” (Bioorg Med Chem Lett, 2000).
Converted amounts (≈) assume the structure as drawn.

Columns and labels:
Enterococcus faecium = test: Tested for in vitro antibacterial activity against Enterococcus faecium 02D31P2 vancomycin teicoplanin erythromycin resistance phenotype; format: functional
Staphylococcus aureus [1] = test: IC50 was determined for gyrase B of Staphylococcus aureus against novobiocin (0.5 mg/mL) as reference; IC50nov/IC50comp
Staphylococcus aureus [2] = test: Tested for in vitro antibacterial activity against Staphylococcus aureus 011 HT3 phenotype; format: functional
Streptococcus pyogenes = test: Tested for in vitro antibacterial activity against Streptococcus pyogenes O2A1UC1 phenotype; format: functional
Staphylococcus aureus [3] = test: Tested for in vitro antibacterial activity against Staphylococcus aureus 011 HT1 novobiocin resistance phenotype; format: functional
[4] = test system: Staphylococcus epidermidis; test: Tested for in vitro antibacterial activity against Staphylococcus epidermidis 012GO42 oxacillin resistance phenotype; format: functional
Staphylococcus aureus [5] = test: Tested for in vitro antibacterial activity against Staphylococcus aureus 011 GO64 ofloxacin oxacillin erythromycin resistance phenotype; format: functional
Mus musculus [6] = test: Minimum inhibitory concentration of the subcutaneously administered compound evaluated against Staphylococcus aureus HT-17 strain in mice (SC); format: functional
Mus musculus [7] = test: Minimum inhibitory concentration of the subcutaneously administered compound evaluated against […] PW3 strain in mice (SC); format: functional
Mus musculus [8] = test: Minimum inhibitory concentration of the subcutaneously administered compound evaluated against Staphylococcus aureus GO3 strain in mice (SC); format: functional
Mus musculus [9] = test: Protective dose of orally administered compound against intraperitoneally-induced septicaemia model ( vancomycin resistant Enterococci faecium D3HM3 strain) in murine; format: functional; details: po, read-out: PD50
How it was run: (§1)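 PD50 was measured in a murine septicaemia model, with infection induced intraperitoneally with the named Gram-positive strain. Test compound was given orally and the PD50 was calculated by the probit method.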

Mus musculus [10] = test: Protective dose of orally administered compound against intraperitoneally-induced septicaemia model ( vancomycin resistant Enterococci faecium D3HM4 strain) in murine; format: functional; details: po, read-out: PD50; how it was run: as §1
Mus musculus [11] = test: Protective dose of orally administered compound against intraperitoneally-induced septicaemia model ( vancomycin resistant Enterococci faecium D3HT12 strain) in murine; format: functional; details: po, read-out: PD50; how it was run: as §1
Mus musculus [12] = test: Protective dose of orally administered compound against intraperitoneally-induced septicaemia model (Enterococci faecium D3HT7 strain) in murine; format: functional; details: po, read-out: PD50
Mus musculus [13] = test: Protective dose of subcutaneously administered compound against intraperitoneally-induced septicaemia model (Staphylococcus aureus GO3) in murine; format: functional; details: sc, read-out: PD50
How it was run: (§2)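 Murine septicaemia was induced by intraperitoneal infection, and the compound was given subcutaneously. PD50 was derived by probit analysis.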

Mus musculus [14] = test: Protective dose of subcutaneously administered compound against intraperitoneally-induced septicaemia model (Staphylococcus aureus HT-17) in murine; format: functional; details: sc, read-out: PD50; how it was run: as §2
Mus musculus [15] = test: Protective dose of subcutaneously administered compound against intraperitoneally-induced septicaemia model ([…] PW3 strain) in murine; format: functional; details: sc, read-out: PD50; how it was run: as §2
Mus musculus [16] = test: Protective dose of orally administered compound against intraperitoneally-induced septicaemia model (Enterococci faecalis D2HT6 strain) in murine; format: functional; details: po, read-out: PD50; how it was run: as §1

| SMILES | MIC (Enterococcus faecium) [µg/mL] | Ratio (Staphylococcus aureus [1]) | MIC (Staphylococcus aureus [2]) [µg/mL] | MIC (Streptococcus pyogenes) [µg/mL] | MIC (Staphylococcus aureus [3]) [µg/mL] | MIC [4] [µg/mL] | MIC (Staphylococcus aureus [5]) [µg/mL] | MIC (Mus musculus [6]) [µg/mL] | MIC (Mus musculus [7]) [µg/mL] | MIC (Mus musculus [8]) [µg/mL] | ED50 (Mus musculus [9]) [mg/kg] | ED50 (Mus musculus [10]) [mg/kg] | ED50 (Mus musculus [11]) [mg/kg] | ED50 (Mus musculus [12]) [mg/kg] | ED50 (Mus musculus [13]) [mg/kg] | ED50 (Mus musculus [14]) [mg/kg] | ED50 (Mus musculus [15]) [mg/kg] | ED50 (Mus musculus [16]) [mg/kg] |
| --- | --- | --- | --- | --- | --- | --- | --- | --- | --- | --- | --- | --- | --- | --- | --- | --- | --- | --- |
| CO[C@@H]1[C@@H](OC(=O)c2ccc(C)[nH]2)[C@@H](O)[C@H](Oc2ccc3c(O)c(NC(=O)c4ccc(O)c(CC=C(C)C)c4)c(=O)oc3c2Cl)OC1(C)C [CHLOROBIOCIN] | < 0.04 | 1.7 | < 0.04 | < 0.04 | 0.6 (≈ 0.861 µM) |  |  |  |  |  |  |  |  |  |  |  |  |  |
| C#CCONC(=O)O[C@H]1[C@@H](O)[C@H](Oc2ccc3c(=O)c(/C(C)=N/OC)c(O)oc3c2C)OC(C)(C)[C@@H]1OC | 2.5 (≈ 4.68 µM) | 12.5 | 0.16 (≈ 0.299 µM) | 0.6 (≈ 1.12 µM) | 5 (≈ 9.35 µM) | 0.08 (≈ 0.15 µM) | 0.16 (≈ 0.299 µM) |  |  |  |  |  |  |  |  |  |  |  |
| C#CCONC(=O)O[C@H]1[C@@H](O)[C@H](Oc2ccc3c(=O)c(/C(C)=N/OC)c(O)oc3c2C)O[C@@](C)(CC=C)[C@@H]1OC | 0.6 (≈ 1.07 µM) | 2.6 | < 0.04 | 0.3 (≈ 0.535 µM) | 1.2 (≈ 2.14 µM) | < 0.04 |  |  |  |  |  |  |  |  |  |  |  |  |
| C#CCONC(=O)O[C@H]1[C@@H](O)[C@H](Oc2ccc3c(O)c(/C(C)=N/OC)c(=O)oc3c2C)O[C@@H](CC)[C@@H]1OC | 40 (≈ 74.8 µM) | 2.6 | 0.3 (≈ 0.561 µM) | 2.5 (≈ 4.68 µM) | 20 (≈ 37.4 µM) | 0.3 (≈ 0.561 µM) | 0.6 (≈ 1.12 µM) |  |  |  |  |  |  |  |  |  |  |  |
| C#CCONC(=O)O[C@H]1[C@@H](O)[C@H](Oc2ccc3c(O)c(/C(C)=N/OC)c(=O)oc3c2C)O[C@@](C)(CC)[C@@H]1OC | 0.15 (≈ 0.273 µM) | 11.1 | < 0.04 | 0.08 (≈ 0.146 µM) | 0.3 (≈ 0.547 µM) | < 0.04 |  |  |  |  |  |  |  |  |  |  |  |  |
| CC(=O)NC[C@H]1CN(c2ccc(N3CCOCC3)c(F)c2)C(=O)O1 [LINEZOLID] |  |  |  |  |  |  |  | 1.2 (≈ 3.56 µM) | 1.2 (≈ 3.56 µM) | 2.5 (≈ 7.41 µM) | 2.1 | 8.6 | 1.8 | 2.4 | 8.7 | 5.8 | 3 | 4.2 |
